≈ marks a conversion by molar mass, not a printed value.

One assay deals with A204. In words: In vitro cytotoxicity against human A204 Rhabdomyosarcoma cell line. The format is functional, cell-based. Summed up:
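A204 human rhabdomyosarcoma soft-agarose colony assay. 10^4 trypsin/EDTA-dissociated cells in 0.3% agarose over a 0.5% agarose base, in DMEM with 10% FCS, at 37 °C and 5% CO2. Compound was applied in an upper medium layer on day 1 for 24 h, then washed out. Colonies >60 µm were counted after 7–9 days by tetrazolium stain and image analysis. Quadruplicates with vehicle controls, at least four concentrations up to 100 or 1000 µg/mL. IC50 from a monoexponential least-squares fit over at least three preparations, mean ± SE.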

Assay [1] concerns Mus musculus. Description: In vivo antitumor activity against P388 Lymphocytic Leukemia in mice at 200 mg/kg expressed as T/C value w.r.t. compound 6. The format is functional.
Assay [2] has as its system Mus musculus. Description: In vivo antitumor activity against P388 Lymphocytic Leukemia in mice at 800 mg/kg expressed as T/C value w.r.t. compound 6. The assay is classed as functional.
In assay [3] the test system is Mus musculus. Description: In vivo antitumor activity against P388 Lymphocytic Leukemia in mice at 100 mg/kg expressed as T/C value w.r.t. compound 6. The format is functional.
Assay [4] deals with Mus musculus. In words: In vivo antitumor activity against P388 Lymphocytic Leukemia measured as Survivors on day 5 at 100 mg/kg, w.r.t. compound 6; 6/6. The format is functional.
In assay [5] the test system is Mus musculus. In words: In vivo antitumor activity against P388 Lymphocytic Leukemia measured as Survivors on day 5 at 400 mg/kg, w.r.t. compound 6; 6/6. The format is functional.
For assay [6], the system named is Mus musculus. Description: In vivo antitumor activity against P388 Lymphocytic Leukemia measured as Survivors on day 5 at 200 mg/kg, w.r.t. compound 6; 5/6. The assay is classed as functional.
In assay [7] the test system is Mus musculus. In words: In vivo antitumor activity against P388 Lymphocytic Leukemia in mice at 400 mg/kg expressed as T/C value w.r.t. compound 6. The format is functional.
In assay [8] the test system is Mus musculus. Description: In vivo antitumor activity against P388 Lymphocytic Leukemia measured as Survivors on day 5 at 800 mg/kg, w.r.t. compound 6; 6/6. The format is functional.
The test system of assay [9] is Mus musculus. Description: In vivo antitumor activity against P388 Lymphocytic Leukemia in mice at 8.88 mg/kg expressed as T/C value. The format is functional.
Assay [10] has as its system Mus musculus. Description: In vivo antitumor activity against P388 Lymphocytic Leukemia in mice at 17.75 mg/kg expressed as T/C value. The assay is classed as functional.
Assay [11] relates to Mus musculus. In words: In vivo antitumor activity against P388 Lymphocytic Leukemia in mice at 35.5 mg/kg expressed as T/C value. The assay is classed as functional.
In assay [12] the test system is Mus musculus. In words: In vivo antitumor activity against P388 Lymphocytic Leukemia in mice at 71 mg/kg expressed as T/C value. The format is functional.
In assay [13] the test system is Mus musculus. Description: In vivo antitumor activity against P388 Lymphocytic Leukemia measured as Survivors on day 5 at 8.88 mg/kg; 6/6. The assay is classed as functional.
Assay [14] relates to Mus musculus. Description: In vivo antitumor activity against P388 Lymphocytic Leukemia measured as Survivors on day 5 at 71 mg/kg; 5/6. The assay is classed as functional.
The test system of assay [15] is Mus musculus. In words: In vivo antitumor activity against P388 Lymphocytic Leukemia measured as Survivors on day 5 at 17.75 mg/kg; 5/6. The format is functional.
Assay [16] deals with Mus musculus. In words: In vivo antitumor activity against P388 Lymphocytic Leukemia measured as Survivors on day 5 at 35.5 mg/kg; 6/6. The assay is classed as functional.

In the assay with A204, `CC1C(=O)O[C@@H]2CCN3CC=C(COC(=O)C(C)(O)C1(C)O)[C@H]23` (some centres undefined) displayed an IC50 of 316 µg/mL (≈ 971 µM).

In the case of `C[C@H]1C(=O)O[C@@H]2CC[N+]3([O-])CC=C(COC(=O)[C@](C)(O)[C@]1(C)O)[C@H]23` (some centres undefined) [MONOCROTALINE N-OXIDE], the IC50 in the assay on A204 turned out to be 721 µg/mL (≈ 2110 µM).

For the compound `CC(C)C(O)(C(=O)OCC1CCN2CC[C@@H](O)[C@@H]12)C(C)O.CC(C)C(O)(C(=O)OCC1CC[N+]2([O-])CC[C@@H](O)[C@@H]12)C(C)O` (some centres undefined), the T/C in the assay on Mus musculus [1] worked out at 118%; in the assay on Mus musculus [2], 146%; in the assay with Mus musculus [3] it was 101%; with Mus musculus [7], 120%. For the same compound, the Survivors with Mus musculus [4] amounted to 6; in the assay on Mus musculus [5] it was 6; in the assay with Mus musculus [6], 5; with Mus musculus [8], 6.

As for `CCC(O)(C(=O)OCC1=CC[N+]2([O-])CC[C@H](OC(=O)[C@@](O)(CC)c3ccccc3)[C@@H]12)c1ccccc1` (some centres undefined), the T/C is on record as 107% in the assay with Mus musculus [9], 100% with Mus musculus [10], 106% with Mus musculus [11] and 109% in the assay with Mus musculus [12]. The Survivors in the assay on Mus musculus [13] was found to be 6; in the assay with Mus musculus [14] it was 5; with Mus musculus [15], 5; in the assay with Mus musculus [16], 6.

Regarding `CC(C)C(O)(C(=O)OCC1=CCN2CC[C@@H](O)[C@@H]12)C(C)O` (some centres undefined) [INDICINE], in the assay with A204, it took 34 µg/mL (≈ 114 µM) to reach half-maximal inhibition (IC50).

By IC50 is commonly meant the concentration needed to halve the response being measured. Read a low IC50 as higher potency. The term T/C denotes the result in the treated group divided by that in the control group, in per cent.

For the origin of these results see ChEMBL document CHEMBL1124172 (J Med Chem, 1988).
